The nature of series [1]: The therapeutic safety margin (TSM) is the ratio of the minimum lethal dose (mg/kg)to the MED. The class given is ADME, organism-based. The settings on record: in vivo. A digest of the protocol:
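Young male Wistar rats, eight per group, on cholesterol/cholic acid-supplemented or normal diet; graded oral gavage doses daily for 14 days; vehicle controls (0.5% tragacanth mucilage). Mortalities recorded to give the minimum lethal daily dose. After overnight fasting, serum cholesterol assayed by autoanalyzer. MED is the dose giving a significant (t test) 30% cholesterol fall, from the log dose/response curve. TSM = minimum lethal dose/MED.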

The subject of series [2] is Rattus norvegicus. Description: Hypolipidemic activity was measured as reduction in rat serum triglyceride after oral administration in male Wistar rats at 30 mg / (kg day). The series is classed as functional. The procedure, abridged:
(§1)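 Cholesterol-fed rats given the test compound orally by gavage on the last 3 days, with controls receiving vehicle (0.5% tragacanth mucilage). After overnight starvation, rats were killed under CO2 3 h after the last dose and bled by cardiac puncture. Serum cholesterol and triglyceride were measured by autoanalyzer and expressed as percentage reduction from control levels, with Student's t test.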

In series [3] the test system is Rattus norvegicus. As to the kind of experiment: Hypolipidemic activity was measured as reduction in rat serum cholesterol after oral administration in male Wistar rats at 3 mg / (kg day). The class given is functional. The procedure, abridged:
as §1

Series [4] deals with Rattus norvegicus. As to the kind of experiment: Hypolipidemic activity was measured as reduction in rat serum triglyceride after oral administration in male Wistar rats at 10 mg / (kg day). The series is classed as functional. The procedure, abridged:
as §1

Series [5] concerns Rattus norvegicus. As to the kind of experiment: Hypolipidemic activity was measured as reduction in rat serum cholesterol after oral administration in male Wistar rats at 30 mg / (kg day). The class given is functional. A digest of the protocol:
as §1

In series [6] the test system is Rattus norvegicus. Description: Minimum effective dose (MED) is the dose (mg/kg)that cause significant reduction in serum cholesterol of 30% compared to concurrent controls. The series is classed as functional. The arrangement: unit: mg/kg. The procedure, abridged:
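MED was calculated from the log dose/response curve as the dose giving a statistically significant 30% fall in serum cholesterol versus concurrent controls. Measured in the 3-day oral cholesterol-fed rat screen, or in a 2-week test: groups of eight young male Wistar rats on cholesterol/cholic acid-supplemented or normal diet, dosed orally by gavage daily for 14 days, vehicle 0.5% tragacanth mucilage.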

For series [7], the system named is Rattus norvegicus. As to the kind of experiment: Hypolipidemic activity was measured as reduction in rat serum cholesterol after oral administration in male Wistar rats at 1 mg / (kg day). The class given is functional. A digest of the protocol:
as §1

Series [8] has as its system Rattus norvegicus. Description: Hypolipidemic activity was measured as reduction in rat serum triglyceride after oral administration in male Wistar rats at 100 mg / (kg day). The series is classed as functional. The procedure, abridged: as §1
Series [9] concerns Rattus norvegicus. Description: Hypolipidemic activity was measured as reduction in rat serum cholesterol after oral administration in male Wistar rats at 10 mg / (kg day). The class given is functional. A digest of the protocol:
as §1

Series [10] relates to Rattus norvegicus. As to the kind of experiment: Hypolipidemic activity was measured as reduction in rat serum triglyceride after oral administration in male Wistar rats at 1. The series is classed as functional. The procedure, abridged: as §1
Series [11] deals with Rattus norvegicus. Description: Hypolipidemic activity was measured as reduction in rat serum triglyceride after oral administration in male Wistar rats at 3 mg / (kg day). The series is classed as functional. The procedure, abridged: as §1
Series [12] has as its system Rattus norvegicus. Description: Hypolipidemic activity was measured as reduction in rat serum cholesterol after oral administration in male Wistar rats at 100 mg/(kg day). The class given is functional. The procedure, abridged:
as §1

The test system of series [13] is Rattus norvegicus. Description: Hypolipidemic activity was measured as reduction in rat serum cholesterol after oral administration in male Wistar rats at 2.5 mg / (kg day). The class given is functional. The procedure, abridged:
as §1

The test system of series [14] is Rattus norvegicus. As to the kind of experiment: Hypolipidemic activity was measured as reduction in rat serum cholesterol after oral administration in male Wistar rats at 5 mg / (kg day). The series is classed as functional. A digest of the protocol: as §1
Series [15] deals with Rattus norvegicus. As to the kind of experiment: Hypolipidemic activity was measured as reduction in rat serum triglyceride after oral administration in male Wistar rats at 5 mg / (kg day). The series is classed as functional. The procedure, abridged: as §1
Series [16] relates to Rattus norvegicus. Description: Hypolipidemic activity was measured as reduction in rat serum triglyceride after oral administration in male Wistar rats at 50 mg / (kg day). The class given is functional. A digest of the protocol:
as §1

For series [17], the system named is Rattus norvegicus. Description: Hypolipidemic activity was measured as reduction in rat serum triglyceride after oral administration in male Wistar rats at 2.5 mg / (kg day). The series is classed as functional. The procedure, abridged: as §1
The subject of series [18] is Rattus norvegicus. As to the kind of experiment: Hypolipidemic activity was measured as reduction in rat serum cholesterol after oral administration in male Wistar rats at 50 mg / (kg day). The class given is functional. A digest of the protocol: as §1
Series [19] relates to Rattus norvegicus. Description: xHypolipidemic activity was measured as reduction in rat serum cholesterol after oral administration in male Wistar rats at 10 mg / (kg day). The class given is functional. The procedure, abridged:
as §1

SMILES strings stand for the structures.

As to `Cc1noc(C)c1C(c1ccc(C(C)C)cc1)N1CCN(CCO)CC1` (configuration not stated), the therapeutic safety margin (minimum lethal dose / MED) in series [1] came to 100. The Reduction in series [2] is listed as 16%; in series [3], 50%; in series [4] it was 56%; in [5] it was 77%; in series [7], 5%; in series [8] it was 84%. The Reduction is reported as 76% in [9], 7% in series [10], 29% in series [11] and 84% in series [12]. The compound also showed an MED in series [6] of 2.

As to `CC(C)c1ccc(C(c2ccns2)N2CCN(C)CC2)cc1` (configuration not stated), the Reduction in series [13] is 26%; in [14], 39%; in [15] it was 29%; in series [16] it was 67%; in [4], 63%; in series [8] it was 81%. Besides, the Reduction is reported as 15% in [17], 57% in series [9], 82% in series [18] and 86% in [12]. The therapeutic safety margin (minimum lethal dose / MED) in [1] came to 14. The MED in series [6] was 6.

For `CCC(C)c1ccc(C(c2cc(C)ns2)N2CCN(C)CC2)cc1` (configuration not stated), the Reduction was 19% in [19]; 55% in series [2]; 15% in series [4]; 67% in series [5]; 87% in series [8]; 72% in series [12]. Besides, the therapeutic safety margin (minimum lethal dose / MED) in [1] was found to be 20. In series [6], the MED was 14.

The values above are taken from ChEMBL document CHEMBL1122607, “Heterocyclic analogues of chlorcyclizine with potent hypolipidemic activity” (J Med Chem, 1984).
